Source: PubChem
KCNK9 block – human KCNK9 channel inhibition | Q9NPC2 | HEK293 KCNK9, FluxOR thallium flux fluorescence; hits give low values | B-score at 10 µM | hit rate 1.2% among 310,000 | AID 488922;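 active = ratio B-score over 3 SD below the library mean, with starting fluorescence within 5 SD of its mean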;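 also: negative B-score means less thallium flux so channel inhibition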
KCNQ1 pot – potentiators or activators of human KCNQ1 potassium channel; hit rate 0.35% among 310,000; AID 2648; CHO-K1 KCNQ1, thallium flux FluxOR fluorescence; hits give high values; P51787; B-score at 10 µM;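 active = fluorescence ratio B-score, a plate-corrected score, at least three library SD, with initial intensity B-score within 5 SD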
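assay system = CHO-K1 cells stably expressing KCNQ1 | medium = assay buffer, equal DMSO in all wells | timing = 37 °C overnight plating, 90-min dark dye load, 20-min compound pretreatment | measured by = kinetic FluxOR thallium fluorescence, 10-s 1-Hz baseline, 110-s post-stimulus read | measure = fluorescence change relative to baseline, converted to B score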
KCNK3 inh – human KCNK3 channel inhibition, primary screen. hit rate 0.84% among 340,000. CHO-KCNK3 thallium flux, FluxOR fluorescence; hits give low values. B-score at 10 µM. O14649;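 active = B-score under library mean minus 4 SD, starting fluorescence ratio at most library mean plus 5 SD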;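 also: more negative B-score means stronger inhibition of thallium flux through KCNK3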
Target sequence (O14649 whole entry, looked up): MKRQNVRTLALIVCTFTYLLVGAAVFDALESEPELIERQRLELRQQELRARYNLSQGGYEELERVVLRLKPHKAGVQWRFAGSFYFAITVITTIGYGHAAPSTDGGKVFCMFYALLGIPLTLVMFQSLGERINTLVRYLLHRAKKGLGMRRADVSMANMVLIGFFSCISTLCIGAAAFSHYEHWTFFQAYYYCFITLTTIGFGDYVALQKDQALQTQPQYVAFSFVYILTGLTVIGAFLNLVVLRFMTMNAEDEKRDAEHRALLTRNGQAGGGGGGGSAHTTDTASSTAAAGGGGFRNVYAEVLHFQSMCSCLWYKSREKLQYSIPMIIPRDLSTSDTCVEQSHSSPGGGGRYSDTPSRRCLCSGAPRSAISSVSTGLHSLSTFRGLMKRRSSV
KCNQ1 block – blocks the human KCNQ1 potassium channel; P51787; CHO-K1 KCNQ1, FluxOR thallium flux fluorescence; hits give high values; B-score at 10 µM; hit rate 1.3% among 310,000;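 active = compounds whose thallium flux B-score, printed positive for inhibition, exceeds three library SD while starting fluorescence stays within three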;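 also: channel opened by potassium depolarization with thallium stimulus after 20 min compound exposure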
PHOSPHO1 block – PHOSPHO1 (human) inhibition. Q8TCT1. recombinant PHOSPHO1, absorbance phosphatase assay. inhibition, % at 13.3 µM. hit rate 1.1% among 290,000; in the data active = inhibition above about 60%
hERG rescue – shields human hERG channel from block by proarrhythmic agents | hit rate 0.51% among 310,000 | activation (rescue from dofetilide block), less the hit threshold, % at 10 µM | Q12809 | CHO-hERG, FluxOR thallium flux, dofetilide IC70 present;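 active = activation above the mean of controls blocked by dofetilide plus 5 SD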;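 also: thallium influx through hERG after potassium depolarization seen as dye fluorescence rise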
* hit, by the source's call; i = inactive; x = no result given. An excerpt weighted towards active compounds, which were near 4% of everything screened.

SMILES | KCNK9 block | KCNQ1 pot | KCNK3 inh | KCNQ1 block | PHOSPHO1 block | hERG rescue
CCOC(=O)c1cccc(-[n+]2c(-c3ccccc3)cc(-c3ccccc3)cc2-c2ccccc2)c1 | i | i | i | 13* | x | -38.1
CCCCCn1c(=O)c(C(=O)Nc2ccccc2)c(O)c2ccccc21 | i | i | i | i | -2.0 | 0.1
CC1=NN(c2ccccc2)C(=O)/C1=C/c1c(O)[nH]c(=O)[nH]c1=O | i | i | i | i | 32.0 | 0.1
CCCCCn1c(=O)c(C(=O)Nc2cccc(C)n2)c(O)c2ccccc21 | i | i | i | i | -0.6 | -4.0
O=C(c1ccc2c3c(cccc13)CC2)C1CCCN(Cc2ncc[nH]2)C1 (stereo not given) | i | i | i | i | 44.9 | -8.7
CCCNC(=O)N1CCC2(CC1)OCCO2 | i | i | i | i | 61.5* | -7.5
CN1C(=O)C(=Cc2ccc(N3CCCCCC3)o2)C(=O)N(C)C1=S | x | x | i | x | -27.1 | x
CCCCn1c(=O)c(C(=O)NCc2ccc(Cl)cc2)c(O)c2ccccc21 | i | i | i | i | -16.1 | -12.5
CCCC(=O)N(C)C1=Nc2ccc(Cl)cc2C(c2ccccc2)=[N+]([O-])C1 | i | i | i | i | 34.7 | -1.6
COC(=O)CSC1=NP(=S)(SCC(=O)OC)N2CCCC2=C1C#N (stereo not given) | i | i | i | i | 67.4* | -7.4
O=C1NC(=O)C(=Cc2ccc(-c3cc(Cl)ccc3[N+](=O)[O-])o2)C(=O)N1 | i | i | i | i | -75.1 | 24.2*
O=P(Nc1cccc(Cl)c1)(Oc1ccccc1)Oc1ccccc1 | -7.59* | i | i | 6* | 10.5 | -49.2
CC(C)c1onc(C(=O)N2CCC3(CC2)OCCO3)c1[N+](=O)[O-] | i | i | i | i | 63.6* | -5.2
COc1ccccc1CN1CCN(C(=O)COc2cccc(C)c2)CC1 | i | i | i | i | 20.7 | -5.9
CN1CCN(CC#CCOc2ccc(Cl)cc2)CC1 | i | i | i | i | -2.4 | 9.8*
COC(=O)C1=C(c2cccc(C#N)c2)C[C@@H]2CC[C@H]1N2C(=O)N1CCCC1 | x | x | i | x | x | x
CC(C)C(=O)c1cn(Cc2ccc(C#N)cc2)c2ccccc12 | -6.92* | i | i | i | -0.9 | -6.1
c1cc2c(cc1CCNC1C3CC4CC(C3)CC1C4)OCO2 (stereo not given) | i | i | i | 6* | -4.4 | -5.3
O=C1NC(=O)N(c2ccc3c(c2)OCO3)C(=O)/C1=C\c1ccc(N2CCCCC2)o1 | i | i | i | 9* | 8.4 | -14.1
CN(Cc1ccccc1)C1CCCN(C(=O)COc2ccccc2Cl)C1 (stereo not given) | i | i | i | i | -24.5 | -12.0
Cc1ccccc1N1C(=O)NC(=O)/C(=C/c2ccc(N3CCOCC3)o2)C1=O | i | i | i | 6* | 23.1 | -21.6
COc1ccc(CCNCc2ccc(Br)cc2)cc1OC | i | i | i | i | -11.7 | -2.3
CNC(=O)CSP(=S)(OC)OC | x | x | i | x | x | x
CN1CCN(c2cc(N3CCCC3)c([N+](=O)[O-])cc2F)CC1 | i | 9* | i | i | 16.9 | -11.7
N[C@@H](Cc1ccccc1)C(=O)N1C[C@H]2C[C@@H](C1)c1cccc(=O)n1C2 | i | i | i | i | 18.7 | -7.2
SMILES | KCNK9 block | KCNQ1 pot | KCNK3 inh | KCNQ1 block | PHOSPHO1 block | hERG rescue
CCC(C)c1ccc(N2C(=O)NC(=O)/C(=C/c3cccn3CCOc3ccc(C)cc3)C2=O)cc1 (stereo not given) | i | i | i | 7* | 6.6 | -11.2
CC/C(=C\C=C\[C@@H]1C=C[C@@H]2CCC[C@H]2[C@@H]1C(=O)c1ccc[nH]1)[C@@H]1O[C@@H]([C@@H](C)C(=O)O)CC[C@@H]1C | i | 38* | x | i | -15.8 | 74.2*
O=C1NC(=O)N(Cc2ccccc2Cl)C(=O)/C1=C/N1CCOCC1 | i | i | i | i | 10.9 | 8.0*
CCOc1ccc(N2C(=O)/C(=C/c3ccco3)C(=O)NC2=S)cc1 | i | i | i | i | -23.5 | -4.3
COc1ccc(OCC(=O)N2CCN(C3CCC(c4ccccc4)CC3)CC2)cc1 (stereo not given) | i | i | i | i | -1.5 | -10.1
N#CC(C#N)=Cc1ccc(-c2ccccc2F)o1 | x | x | i | x | -9.8 | x
Oc1cc2c(cc1CN1CCN(c3ccc(F)cc3)CC1)OCO2 | i | i | i | i | -41.9 | -9.4
CCS(=O)(=O)N1CCC(C(=O)N2CCC3(CC2)OCCO3)CC1 | i | i | i | i | 14.3 | -14.9
COP(=S)(OC)SCN1C(=O)c2ccccc2C1=O | i | i | i | i | 77.0* | -4.5
CCCCCn1c(=O)c(C(=O)Nc2ccncc2)c(O)c2ccccc21 | x | x | x | x | -0.2 | x
S=C=Nc1ccccn1 | i | i | i | i | 61.2* | -2.8
O=C(c1ccc2c3c(cccc13)CC2)C1CCCN(CC2CC2)C1 (stereo not given) | i | i | i | i | 60.1* | -14.9
CN1/C(=C\C=C2C(=O)NC(=S)NC2=O)C(C)(C)c2ccccc21 | i | i | i | i | -19.6 | -8.2
O=[N+]([O-])c1ccc(N2CCCCCC2)c2ncccc12 | -7.66* | i | i | i | 27.9 | -4.4
NC1C2CN3CCN(C2)CC1(c1ccccc1)C3 (stereo not given) | i | i | i | i | 21.4 | -12.6
O=C(c1cccc(Cl)c1)C1CCCN(Cc2ccon2)C1 (stereo not given) | i | i | i | i | 43.6 | -6.5
CCCCn1c(=O)c(C(=O)NC(C)c2ccccc2)c(O)c2ccccc21 (stereo not given) | i | i | i | 6* | 29.5 | -0.3
CCCCCn1c(=O)c(C(=O)Nc2cccc(C)c2)c(O)c2ccccc21 | i | i | i | i | -5.8 | 0.2
O=c1[nH]c(=O)n(-c2ccc(F)cc2)c(O)c1/C=C1\C=Nc2ccccc21 | i | i | i | 9* | x | -8.5
CCN(CC(=O)Nc1ccc(C#N)c(Cl)c1)CC(=O)NC1CCS(=O)(=O)C1 (stereo not given) | x | x | i | x | x | x
CCCCn1c(NS(=O)(=O)c2ccccc2)c(C(=O)OCC)c2nc3ccccc3nc21 | i | i | i | i | 83.4* | -10.2
Cc1ccc(-c2ccc(=O)n(CCC(=O)N3CCC4(CC3)OCCO4)n2)cc1 | i | i | i | i | -5.3 | -1.6
